The target in assay [1] is T1, Transient receptor potential cation channel subfamily V member 1 (Homo sapiens, UniProt Q8NER1). Description: Agonist-enhancing activity in epsilon-epitope tagged TRPV1 receptor expressed in mouse NIH3T3 cells assessed as capsaicin-induced 45Ca2+ influx at 100 uM by microplate liquid scintillation counter relative to capsaicin alone. The class given is functional, cell-based. The method in brief:
(§1)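 Stable ε-tagged TRPV1 NIH3T3 cells. Uptake with capsaicin 2 µM, 10 min at 20°C, 0.5 µCi/well 45Ca2+ in Tris-HBSS pH 7.5. Compound up to 100 µM, 2% DMSO, from 5 mM stocks, duplicate wells per concentration. Data normalized to capsaicin-only wells (100%). Variable-slope fit gave EC50 and ΔEmax; compounds too weak to fit were given ΔEmax at the top concentration.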

The target in assay [2] is T1, Transient receptor potential cation channel subfamily V member 1. As to the kind of experiment: Agonist activity at epsilon-epitope tagged TRPV1 receptor expressed in mouse NIH3T3 cells assessed as effect on 45Ca2+ influx by microplate liquid scintillation counter. It is filed as functional, cell-based. The method in brief:
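NIH3T3 cells stably expressing ε-tagged TRPV1 were seeded the day before and grown at 35°C. Test compound given without capsaicin, top concentration 100 µM, 2% DMSO. 45Ca2+ uptake run 10 min at 20°C in Tris-HBSS (pH 7.5) with ascorbate, 10 µM Ca2+ and 0.8 mM Mg2+. Cells were washed, lysed in RIPA and counted by scintillation.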

The target of assay [3] is Transient receptor potential cation channel subfamily V member 1 (Rattus norvegicus) (UniProt O35433). As to the kind of experiment: Agonist activity at TRPV1 receptor in E15 rat primary dorsal root ganglion cells assessed as effect on 45Ca2+ influx by microplate liquid scintillation counter. It is filed as functional, tissue-based. In outline:
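DRGs from E15 rat embryos, enzymatically dissociated, grown 5–6 days at 35°C. Test compound given without capsaicin. 45Ca2+ uptake run 10 min at 20°C in Tris-buffered (pH 7.5) HBSS with 1 mM ascorbate, 10 µM CaCl2 and 0.8 mM MgCl2, with 0.5 µCi/well tracer. Cells were washed, lysed in RIPA and counted by scintillation.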

Assay [4] shares this target. As to the kind of experiment: Agonist-enhancing activity at TRPV1 receptor in E15 rat primary dorsal root ganglion cells assessed as increase in intracellular calcium levels at 10 uM by Fura-4F AM based fluorimetric method relative to capsaicin alone. It is filed as functional, tissue-based. In outline:
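E15 rat DRG neurons on poly-ornithine/laminin coverslips, cultured 4–6 days. Loaded with 2.5 µM Fura-4F AM for 20 min at room temperature and perfused at 0.5 mL/min in pH 7.4 HEPES saline with ascorbate. Exposed 30 s to 200 nM capsaicin ± 10 µM compound, DMSO 0.04% in controls. 340/380 ratio read at 0.5 Hz and normalized to the 2-min baseline. Peak taken as the mean of 10 points, 3 coverslips per condition.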

Assay [5] concerns the target T1, Transient receptor potential cation channel subfamily V member 1. Description: Agonist-enhancing activity in epsilon-epitope tagged TRPV1 receptor expressed in mouse NIH3T3 cells assessed as capsaicin-induced 45Ca2+ influx by microplate liquid scintillation counter. It is filed as functional, cell-based. The method in brief: as §1
For assay [6], the target named is T2, Adenosine receptor A3 (Rattus norvegicus) (UniProt P28647).
T2 sequence (whole entry): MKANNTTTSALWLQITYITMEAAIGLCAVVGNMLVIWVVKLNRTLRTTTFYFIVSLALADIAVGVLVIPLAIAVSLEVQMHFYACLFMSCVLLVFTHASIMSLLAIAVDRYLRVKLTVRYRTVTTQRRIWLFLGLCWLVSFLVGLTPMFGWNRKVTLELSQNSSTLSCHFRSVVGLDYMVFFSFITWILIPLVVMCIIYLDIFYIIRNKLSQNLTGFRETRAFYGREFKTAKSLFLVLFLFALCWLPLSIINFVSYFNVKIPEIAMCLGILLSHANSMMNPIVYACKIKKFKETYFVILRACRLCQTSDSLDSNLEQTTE
Description: Binding affinity to rat adenosine A3 receptor.

The next assay addresses T3, Adenosine receptor A3 (Homo sapiens, UniProt P0DMS8).
T3 sequence (P0DMS8 whole entry): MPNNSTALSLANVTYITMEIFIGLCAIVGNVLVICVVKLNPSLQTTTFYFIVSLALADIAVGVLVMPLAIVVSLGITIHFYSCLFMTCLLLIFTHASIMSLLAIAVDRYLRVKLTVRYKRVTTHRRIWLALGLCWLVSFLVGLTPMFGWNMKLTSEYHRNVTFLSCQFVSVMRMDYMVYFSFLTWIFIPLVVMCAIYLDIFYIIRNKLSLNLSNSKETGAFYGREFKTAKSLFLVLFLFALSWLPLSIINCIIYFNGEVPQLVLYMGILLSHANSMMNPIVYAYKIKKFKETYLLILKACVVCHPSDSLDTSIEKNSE
As to the kind of experiment: Binding affinity to human adenosine A3 receptor.

The source made the active and inactive calls. The rule behind the calls is not given here.

T1 sequence (Q8NER1 whole entry): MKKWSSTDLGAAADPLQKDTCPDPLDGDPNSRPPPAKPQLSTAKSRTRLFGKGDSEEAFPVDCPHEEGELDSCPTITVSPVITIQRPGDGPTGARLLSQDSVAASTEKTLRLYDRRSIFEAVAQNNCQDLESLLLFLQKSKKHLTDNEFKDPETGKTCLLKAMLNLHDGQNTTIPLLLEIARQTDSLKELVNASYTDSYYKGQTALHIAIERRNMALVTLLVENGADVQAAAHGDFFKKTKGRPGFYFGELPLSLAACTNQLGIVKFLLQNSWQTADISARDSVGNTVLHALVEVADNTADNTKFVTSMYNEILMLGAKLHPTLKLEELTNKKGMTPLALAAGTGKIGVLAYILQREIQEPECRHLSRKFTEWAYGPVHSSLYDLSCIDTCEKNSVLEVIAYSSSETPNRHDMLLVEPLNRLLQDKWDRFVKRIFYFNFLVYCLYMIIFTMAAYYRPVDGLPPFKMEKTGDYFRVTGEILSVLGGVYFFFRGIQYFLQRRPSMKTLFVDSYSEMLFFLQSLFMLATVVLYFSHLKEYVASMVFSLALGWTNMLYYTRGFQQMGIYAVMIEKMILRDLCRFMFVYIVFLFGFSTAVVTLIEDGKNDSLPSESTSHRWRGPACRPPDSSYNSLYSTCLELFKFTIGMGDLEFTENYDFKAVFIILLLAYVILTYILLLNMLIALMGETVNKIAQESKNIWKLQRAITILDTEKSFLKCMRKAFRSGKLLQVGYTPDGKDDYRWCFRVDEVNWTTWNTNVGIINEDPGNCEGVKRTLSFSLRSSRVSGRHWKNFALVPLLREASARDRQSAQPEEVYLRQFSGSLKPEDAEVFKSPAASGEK
Sequence of Transient receptor potential cation channel subfamily V member 1 (Rattus norvegicus) (O35433 whole entry): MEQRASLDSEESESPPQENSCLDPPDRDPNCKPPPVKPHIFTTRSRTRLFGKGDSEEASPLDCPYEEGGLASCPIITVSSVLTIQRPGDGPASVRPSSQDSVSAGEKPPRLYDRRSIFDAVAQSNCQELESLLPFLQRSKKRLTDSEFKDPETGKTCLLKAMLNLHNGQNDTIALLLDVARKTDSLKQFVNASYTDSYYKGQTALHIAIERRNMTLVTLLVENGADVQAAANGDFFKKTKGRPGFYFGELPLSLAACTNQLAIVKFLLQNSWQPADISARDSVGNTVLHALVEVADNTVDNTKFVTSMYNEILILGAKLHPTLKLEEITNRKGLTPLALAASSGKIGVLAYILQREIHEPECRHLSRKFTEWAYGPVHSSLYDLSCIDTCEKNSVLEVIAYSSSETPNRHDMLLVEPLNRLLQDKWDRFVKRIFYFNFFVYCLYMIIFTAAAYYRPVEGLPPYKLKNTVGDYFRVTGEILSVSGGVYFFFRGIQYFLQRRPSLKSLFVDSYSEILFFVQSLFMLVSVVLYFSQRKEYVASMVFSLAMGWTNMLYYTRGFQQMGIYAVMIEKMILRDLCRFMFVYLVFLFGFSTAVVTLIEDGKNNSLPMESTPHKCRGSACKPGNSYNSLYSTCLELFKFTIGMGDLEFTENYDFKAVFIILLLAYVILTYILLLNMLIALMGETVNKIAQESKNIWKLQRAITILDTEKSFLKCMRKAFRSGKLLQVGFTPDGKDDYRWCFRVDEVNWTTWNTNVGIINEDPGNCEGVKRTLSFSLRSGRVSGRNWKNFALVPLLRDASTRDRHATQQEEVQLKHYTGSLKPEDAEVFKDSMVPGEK

For the molecule `CCOC(=O)C1=C(c2ccccc2)N=C(C)/C(=C(/O)SCCOC)C1CC` (configuration not stated), the Emax in assay [1] amounted to 626%. The result in assay [2], in assay [3] and in assay [6] was inactive. Moreover, in assay [4], the Activity turned out to be 13%. Also, in assay [5], the EC50 turned out to be 21.3 µM. At Adenosine receptor A3, the affinity, expressed as Ki, was 4.58 µM.

For orientation: Emax means the size of the effect at its maximum, as opposed to the concentration needed. In general, EC50 refers to the concentration at which the effect is half-maximal. A word on the Ki: it is the dissociation constant of the complex between target and ligand, obtained from inhibition or displacement. Low values mean tighter binding, high ones weaker binding.
